# Test results from ChEMBL document CHEMBL3588830, “Indole Alkaloids from Chaetomium globosum” (J Nat Prod, 2015).
# Active and inactive are the calls of the source. No cut-off for these calls is given here.
# Experiments:
# [1] = Antioxidative activity assessed as superoxide anion radical scavenging activity; format: physicochemical
# Bacillus subtilis = experiment: Antimicrobial activity against Bacillus subtilis 1.079 assessed as inhibition of microbial growth incubated at 37 degC for 24 hrs; format: functional; conditions: Bacillus subtilis, 1.079, 24 h
# Summary of the method: (§1)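 MIC by tube broth dilution in MHB. Samples were dissolved in DMSO, with final DMSO no more than 5% (v/v). Final dilutions ran from 50 to 0.19 μg/mL, with final bacteria at 1 × 10^8 CFU/mL. Tubes were incubated at 37 °C for 24 h. MIC was taken as the lowest concentration inhibiting visible growth.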
# Escherichia coli = experiment: Antimicrobial activity against Escherichia coli 1.044 assessed as inhibition of microbial growth incubated at 37 degC for 24 hrs; format: functional; conditions: Escherichia coli, 1.044, 24 h; summary of the method: as §1
# [2] = Antioxidative activity assessed as DPPH radical scavenging activity at 89.9 uM; format: physicochemical
# [3] = Antioxidative activity assessed as superoxide anion radical scavenging activity at 88.3 uM; format: physicochemical
# [4] = Antioxidative activity assessed as ABTS cation radical scavenging activity at 103.7 uM; format: physicochemical
# [5] = Antioxidative activity assessed as DPPH radical scavenging activity; format: physicochemical
# [6] = Antioxidative activity assessed as ABTS cation radical scavenging activity; format: physicochemical
# Candida albicans [7] = experiment: Antimicrobial activity against Candida albicans assessed as inhibition of microbial growth up to 200 ug/mL incubated at 31 degC for 72 hrs; format: functional, organism-based
# Summary of the method: (§2)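 Oxford cup diffusion assay on agar plates of potato extract 20% (w/v, boiled 20 min), dextrose 20.0 g/L and agar 17 g/L, seeded with the fungal strain. Plates incubated at 31 °C for 72 h.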
# Fusarium graminearum [8] = experiment: Antimicrobial activity against Fusarium graminearum assessed as inhibition of microbial growth up to 200 ug/mL incubated at 31 degC for 72 hrs; format: functional, organism-based; summary of the method: as §2
# [9] = tested on: Fusarium oxysporum f. sp. vasinfectum; experiment: Antimicrobial activity against Fusarium vasinfectum assessed as inhibition of microbial growth up to 200 ug/mL incubated at 31 degC for 72 hrs; format: functional, organism-based; summary of the method: as §2
# Saccharomyces cerevisiae [10] = experiment: Antimicrobial activity against Saccharomyces cerevisiae assessed as inhibition of microbial growth up to 200 ug/mL incubated at 31 degC for 72 hrs; format: functional, organism-based; summary of the method: as §2
# Aspergillus niger [11] = experiment: Antimicrobial activity against Aspergillus niger assessed as inhibition of microbial growth incubated up to 200 ug/mL at 31 degC for 72 hrs; format: functional, organism-based; summary of the method: as §2
# [12] = Antioxidative activity assessed as DPPH radical scavenging activity at 93.9 uM; format: physicochemical
# [13] = Antioxidative activity assessed as superoxide anion radical scavenging activity at 90.9 uM; format: physicochemical
# [14] = Antioxidative activity assessed as ABTS cation radical scavenging activity at 108.3 uM; format: physicochemical
# Candida albicans [15] = experiment: Antimicrobial activity against Candida albicans assessed as inhibition of microbial growth up to 100 ug/mL incubated at 31 degC for 72 hrs; format: functional, organism-based
# Summary of the method: (§3)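 Oxford cup diffusion on agar plates of potato extract 20% (w/v, boiled 20 min), dextrose 20.0 g/L and agar 17 g/L, inoculated with the test fungus. Plates were incubated at 31 °C for 72 h.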
# Fusarium graminearum [16] = experiment: Antimicrobial activity against Fusarium graminearum assessed as inhibition of microbial growth up to 100 ug/mL incubated at 31 degC for 72 hrs; format: functional, organism-based; summary of the method: as §2
# [17] = tested on: Fusarium oxysporum f. sp. vasinfectum; experiment: Antimicrobial activity against Fusarium vasinfectum assessed as inhibition of microbial growth up to 100 ug/mL incubated at 31 degC for 72 hrs; format: functional, organism-based; summary of the method: as §3
# Saccharomyces cerevisiae [18] = experiment: Antimicrobial activity against Saccharomyces cerevisiae assessed as inhibition of microbial growth up to 100 ug/mL incubated at 31 degC for 72 hrs; format: functional, organism-based; summary of the method: as §3
# Aspergillus niger [19] = experiment: Antimicrobial activity against Aspergillus niger assessed as inhibition of microbial growth incubated up to 100 ug/mL at 31 degC for 72 hrs; format: functional, organism-based; summary of the method: as §3
# [20] = Antioxidative activity assessed as superoxide anion radical scavenging activity at 61.3 uM; format: physicochemical
structure (smiles),measurement,setting,value
O=c1cc(-c2ccc(O)c(O)c2)oc2cc(O)cc(O)c12 [LUTEOLIN],IC50,[1],22.3 µM
COc1cccc(OC)c1C(=O)N[C@@H]1C(=O)N2[C@@H]1SC(C)(C)[C@@H]2C(=O)O [METHICILLIN],MIC,Bacillus subtilis,0.78 µg/mL
CN1C(=O)[C@]2(Cc3cn([C@]45C[C@@]67SSS[C@@](CO)(C(=O)N6[C@H]4Nc4ccccc45)N(C)C7=O)c4ccccc34)SS[C@@]1(CO)C(=O)N2C [CHETOSEMINUDIN A],MIC,Bacillus subtilis,0.78 µg/mL
same,MIC,Escherichia coli,> 50 µg/mL
same,inhibition (INH),[2],< 10%
same,inhibition (INH),[3],51.5%
same,inhibition (INH),[4],< 20%
O=C1O[C@H]([C@@H](O)CO)C(O)=C1O [ASCORBIC ACID],IC50,[5],0.02 µM
same,IC50,[6],0.01 µM
CN1C(=O)[C@]2(Cc3cn([C@]45C[C@@]67SS[C@@](CO)(C(=O)N6[C@H]4Nc4ccccc45)N(C)C7=O)c4ccccc34)SS[C@@]1(CO)C(=O)N2C [CHETOMIN],MIC,Bacillus subtilis,0.78 µg/mL
same,MIC,Escherichia coli,> 50 µg/mL
same,growth inhibition (GI),Candida albicans [7],inactive
same,growth inhibition (GI),Fusarium graminearum [8],inactive
same,growth inhibition (GI),[9],inactive
same,growth inhibition (GI),Saccharomyces cerevisiae [10],inactive
same,growth inhibition (GI),Aspergillus niger [11],inactive
same,inhibition (INH),[12],< 10%
same,inhibition (INH),[13],18.1%
same,inhibition (INH),[14],< 20%
CN1C(=O)C2=CC3(n4cc(C[C@@]56SSSS[C@@](CO)(C(=O)N5C)N(C)C6=O)c5ccccc54)c4ccccc4N[C@@H]3N2C(=O)C1CO (some centres undefined),MIC,Bacillus subtilis,25 µg/mL
same,MIC,Escherichia coli,> 50 µg/mL
same,inhibition (INH),[12],< 10%
same,inhibition (INH),[13],14.8%
same,inhibition (INH),[14],< 20%
CC(C)=CCc1ccc2[nH]cc(C3=C(O)C(=O)C(O)(c4c[nH]c5ccc(CC=C(C)C)cc45)C(=O)C3=O)c2c1 (centres undefined),MIC,Bacillus subtilis,50 µg/mL
same,MIC,Escherichia coli,> 50 µg/mL
same,growth inhibition (GI),Candida albicans [15],inactive
same,growth inhibition (GI),Fusarium graminearum [16],inactive
same,growth inhibition (GI),[17],inactive
same,growth inhibition (GI),Saccharomyces cerevisiae [18],inactive
same,growth inhibition (GI),Aspergillus niger [19],inactive
same,IC50,[5],144 µM
same,IC50,[6],45.2 µM
same,inhibition (INH),[20],30.4%
